Assay outcomes deposited in PubChem BioAssay by several laboratories.
AHR activator – AHR activators, primary screen, cell-based, luminescence, luciferase reporter, human. AHR-responsive luciferase reporter cells. AID 2796, 2010. Aryl hydrocarbon receptor (Homo sapiens), P35869. actives 2.5% (n = 320,000). activation, % at 5 µM; in the data active = activation above about 47%;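 also: 0% = vehicle wells and 100% = reference agonist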
SMARCA2 activ – SMARCA2 (BRM) function activators, primary screen, cell-based, luminescence, high throughput; MG213 cells, MMTV-luciferase reporter, dexamethasone, overnight; activation, % at 9.1 µM; actives 1% (n = 370,000); AID 652017, 2013; in the data active = activation above about 7.8%;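 also: 0% = vehicle wells and 100% = reference activator wells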
H9c2 TAG inh – inhibitors of triacylglycerol accumulation, primary screen, cell-based, uHTS, fluorescence, H9c2; AID 651582, 2012; inhibition, % at 12.5 µM; actives 0.66% (n = 230,000); H9c2 cells, Nile Red lipid (TAG) fluorescence; cells loaded with 200 µM oleic acid;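 active = pattern-corrected inhibition of lipid staining of at least 50% with the nuclear-stain viability signal not falling by more than 50%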;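 also: 0% = DMSO wells and 100% = triacsin C control wells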
Tb MetRS inh – T. brucei MetRS inhibitors, primary screen, biochemical, luminescence | actives 0.4% (n = 360,000) | inhibition, % at 11.9 µM | methionyl-tRNA synthetase (Trypanosoma brucei brucei) | purified T. brucei MetRS, ATP depletion, Kinase-Glo luminescence;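 active = inhibition above a per-plate cutoff of the control wells' mean inhibition plus 3 SD, cut at about 5.5% in these data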;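 also: 0% = DMSO wells median and 100% = median of wells with control inhibitor compound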
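System: purified T. brucei MetRS enzyme / Detection: Kinase-Glo luciferase luminescence reporting remaining unconsumed ATP / Medium: HEPES buffer with MgCl2, KCl, DTT, spermine, BSA, pyrophosphatase / Replication: singlicate, one well per compound / Evaluation: percent inhibition relative to median high and low control wells / Schedule: 2 h aminoacylation at 25 °C after 15 min preincubation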
Efflux pump mplx – inhibitors of Candida efflux pumps in yeast, primary screen, S. cerevisiae, Nile Red, multiplex; S. cerevisiae Candida pump triplex; inhibition, % at 10 µM; actives 0.44% (n = 330,000);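 active = plate passing quality check with inhibition over a set limit, or well fluorescence over plate mean plus 4 SD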;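 also: Nile Red retained in pooled yeast measured as flow cytometry median fluorescence; 0% = buffer negative control and 100% = Enniatin B positive control; higher means more Nile Red kept so more efflux inhibition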
AHR act cf – AHR activators, confirmation, cell-based, luminescence, luciferase reporter, human. AID 2845, 2010. human cells, AHR-responsive luciferase reporter. actives 87% (n = 2,300). activation, % at 9 µM. shares compounds with AHR activator; in the data active = activation above about 49%;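 also: HepG2 hepatoma cells carrying a DRE-driven firefly luciferase reporter; 0% = vehicle wells and 100% = reference agonist wells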
PXR act counter – human PXR activators, counter-screen for AHR activator project, cell-based, luciferase luminescence; shares compounds with AHR activator; cell-based PXR reporter; actives 88% (n = 2,300); activation, % at 11.6 µM; in the data active = activation above about 11%;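 also: human hepatoma DPX-2 cells expressing full-length human PXR; 0% = DMSO and 100% = reference agonist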
Target sequence (O75469 whole entry, looked up): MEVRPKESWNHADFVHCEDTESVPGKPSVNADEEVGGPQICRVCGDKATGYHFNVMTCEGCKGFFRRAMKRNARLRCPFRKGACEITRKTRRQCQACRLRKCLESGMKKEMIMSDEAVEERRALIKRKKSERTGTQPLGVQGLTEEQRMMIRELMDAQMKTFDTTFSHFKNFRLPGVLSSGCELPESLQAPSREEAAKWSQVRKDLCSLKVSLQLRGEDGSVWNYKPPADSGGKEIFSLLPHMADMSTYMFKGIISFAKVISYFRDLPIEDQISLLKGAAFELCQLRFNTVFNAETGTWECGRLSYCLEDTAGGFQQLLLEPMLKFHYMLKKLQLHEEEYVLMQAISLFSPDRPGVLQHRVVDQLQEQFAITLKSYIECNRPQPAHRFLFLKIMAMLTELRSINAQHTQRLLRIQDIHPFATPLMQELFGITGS
* marks the source's active call; other numbers are inactive results; nt = no result shown. Most compounds without a hit are left out; they make up all but 4.1% or so of the library.

SMILES | AHR activator | SMARCA2 activ | H9c2 TAG inh | Tb MetRS inh | Efflux pump mplx | AHR act cf | PXR act counter
CCn1c(C)cc(/C=C2/NC(=O)N(Cc3ccccc3F)C2=O)c1C | 84* | 0 | nt | 0 | 0 | 59* | 162*
Cc1ccc2c(c1)C1CS(=O)(=O)N(CC(C)C)C(=O)N1C2 (stereo unspecified) | nt | 7 | nt | nt | nt | nt | nt
CN(c1ccc(OC(=O)c2ccc(-n3cncn3)c([N+](=O)[O-])c2)cc1)S(=O)(=O)c1ccccc1 | 1 | -1 | 15 | 5 | 0 | nt | nt
COC(=O)[C@H]1C[C@@]2(N3CCCC3)c3ccccc3N[C@H]2N1S(=O)(=O)c1ccc([N+](=O)[O-])cc1 | nt | -1 | nt | nt | nt | nt | nt
Cc1ccc(C(=O)c2oc3ccccc3c2N)cc1 | 113* | 2 | -38 | 0 | 0 | 138* | 22*
CC(C)C1=CC2C3C(C(C(C)C)=CC(=O)[C@@]3(C)O)C1C(=O)C2(C)O (stereo partly specified) | nt | -3 | nt | nt | nt | nt | nt
OCC1OC(Oc2c[nH]c3ccccc23)C(O)C(O)C1O (stereo unspecified) | 84* | -5 | 6 | -1 | 0 | 26 | 8
CC(NCc1ccco1)C(=O)N1CCN(Cc2ccccc2F)CC1 (stereo unspecified) | nt | -4 | nt | nt | nt | nt | nt
COc1ccccc1C(=O)Nc1ccc2c(c1)CN(Cc1cnc(C)s1)CC2 | 113* | -1 | -5 | -1 | 0 | 56* | 13*
O=C(O)c1cccc([N+](=O)[O-])c1C(=O)Nc1cccc2ccccc12 | 84* | 3 | nt | 0 | 0 | 32 | 1
O=C(CNS(=O)(=O)c1cc2ccccc2s1)N1CCN(c2ccccn2)CC1 | nt | -3 | nt | nt | nt | nt | nt
COc1ccc(N2CCN(c3cc(C)c4ccc(O)cc4n3)CC2)cc1 | 132* | 3 | -17 | 1 | 0 | 71* | nt
O=C(NC(=S)Nc1ccccc1N1CCOCC1)c1ccccc1F | 95* | 0 | -1 | 0 | 4 | 73* | 31*
O=C(Cn1c(NCCCO)nc2ccccc21)c1ccc(Cl)cc1Cl | 120* | -1 | -10 | 1 | 0 | 122* | 20*
Fc1ccc(/C=N/NC(=S)Nc2cccnc2)cc1 | 105* | 0 | -6 | -1 | 0 | 53* | 19*
CC(C)c1ccc(Nc2nc(NCc3ccco3)nc(N3CCOCC3)n2)cc1 | 85* | -3 | 34 | 0 | 0 | 86* | 32*
Cc1onc(-c2ccccc2)c1C(=O)N1CCN(C(=O)C(=O)c2cccc(C(F)(F)F)c2)CC1 | nt | -3 | nt | nt | nt | nt | nt
O=C1c2ccccc2C(=O)N1CCC1=CCCCC1 | 103* | 3 | 13 | 0 | 0 | 121* | 17*
COc1ccc(OC)c(NC2=NC3(CCCC3)N=C(N)N2)c1 | 84* | 0 | 13 | 0 | 0 | 61* | 11*
CC(C)(C)OC(=O)NCCc1ccccc1/C=C/S(=O)(=O)NC1CCCC1 | nt | -3 | nt | nt | nt | nt | nt
O=C(COC(=O)c1ccccc1O)Nc1cccc(S(=O)(=O)NC2=NCCCCC2)c1 | 3 | 1 | 7 | 0 | 0 | nt | nt
COc1ccc(OC)c2sc(NC(=O)CCS(=O)(=O)c3ccccc3)nc12 | 115* | -1 | 14 | 0 | 0 | 63* | 24*
Cc1ccc(S(=O)(=O)CCC(=O)OCC(=O)NNC(=O)c2ccc([N+](=O)[O-])cc2)cc1 | -1 | -2 | -2 | 0 | 0 | nt | nt
COc1cccc(S(=O)(=O)N(C)C[C@@H]2Oc3ncc(Br)cc3C(=O)N([C@H](C)CO)C[C@@H]2C)c1 | nt | -1 | nt | nt | nt | nt | nt
O=C(CN1CCN(c2nc(-c3ccccc3)cs2)CC1)Nc1ccc(Cl)c(Cl)c1 | nt | -3 | nt | nt | nt | nt | nt
SMILES | AHR activator | SMARCA2 activ | H9c2 TAG inh | Tb MetRS inh | Efflux pump mplx | AHR act cf | PXR act counter
CC1(C(=O)N2CCC(CC3CC(c4ccc(Cl)cc4)=NO3)(C(=O)NCC3CCCCC3)CC2)CC1 (stereo unspecified) | 0 | -1 | 13 | 1 | 0 | nt | nt
Fc1cccc(F)c1Cn1ccc2ccc(-c3ccc4ccn(Cc5c(F)cccc5F)c4c3)cc21 | nt | 1 | nt | nt | nt | nt | nt
C[C@H](CO)N1C[C@H](C)[C@H](CN(C)C(=O)Nc2cccc(F)c2)OCc2cnnn2CCCC1=O | nt | -3 | nt | nt | nt | nt | nt
CC(CCN1CCC(C(O)(c2ccccc2)c2ccccc2)CC1)Oc1ccc(F)cc1 (stereo unspecified) | nt | -2 | nt | nt | nt | nt | nt
CCOC(=O)Nc1nnc(-c2ccccc2OC)s1 | 98* | 3 | 4 | -1 | 0 | 125* | 29*
CS(=O)(=O)Nc1cccc(-c2cnc3ccccc3n2)c1 | 88* | 6 | nt | -1 | 0 | 120* | 8
Cc1nc(C)c(C(=O)N/N=C/c2c[nH]c3ccccc23)s1 | 84* | nt | 18 | 0 | 0 | 47* | nt
O=C(Nc1ccccc1)C1CCCN(C(=O)c2ccc(Cl)cc2)C1 (stereo unspecified) | -2 | -3 | -7 | -1 | 0 | nt | nt
CCCNC(=O)c1ccc2c(=O)n(Cc3ccco3)c(=S)[nH]c2c1 | 88* | -2 | 17 | -1 | 0 | 70* | 34*
CCOc1ccc2oc(C(=O)Nc3nccs3)c(C)c2c1 | 107* | 2 | 2 | 0 | 0 | 162* | 23*
C=CCNc1nc2ccccc2c(=O)[nH]1 | 94* | -1 | 3 | 1 | 0 | 8 | 9
CCOC(=O)[C@@]12CCCC3=C1N(CCC3)C(=O)[C@H]2CC(=O)N1CCN(C(=O)C2CC2)CC1 | nt | -2 | nt | nt | nt | nt | nt
CC1=C(C(=O)Nc2ccc(C)cc2)C(c2ccco2)NC(=O)N1 (stereo unspecified) | 2 | 1 | -5 | 0 | 0 | nt | nt
CC(=O)c1ccc(OCCCC(=O)Nc2ccc(Cl)c(S(=O)(=O)N3CCOCC3)c2)cc1 | nt | -5 | -17 | -1 | nt | nt | nt
CCNC(=O)O/N=C(\C)c1sc(-c2ccc(Cl)cc2)nc1C | 135* | 4 | -19 | 0 | 0 | 135* | 17*
Cc1cc(C)cc(C(=O)O/N=C(\N)c2ccc(Br)cc2)c1 | 10 | -3 | nt | -1 | 0 | nt | nt
Cc1ccc(NC(=O)c2oc3ccccc3c2C)nc1 | 139* | 2 | -8 | 0 | 0 | 141* | 14*
Cc1cccc2c1NC(=O)/C2=C\C(=O)c1cccs1 | 84* | 3 | nt | 0 | 0 | 113* | 116*
CCOc1ccc(Nc2nc(-c3sc(N)nc3C)cs2)cc1 | 114* | 1 | nt | 0 | 0 | 112* | 17*
Cn1c(/C=C/c2cccc([N+](=O)[O-])c2)nc2ccccc2c1=O | 93* | -3 | -2 | 0 | 0 | 0 | 12*
O=C(CN1CCOCC1)Nc1nc2ccc([N+](=O)[O-])cc2s1 | 133* | 0 | nt | -1 | 1 | 91* | nt
C/C(CC(=O)Nc1cc(Cl)ccc1Cl)=N\NC(=O)c1ccco1 | 91* | 4 | -4 | 0 | 0 | 12 | 16*
